# From PubChem BioAssay
# Only some compounds are listed: those with a hit (about 2.1% of all), similar ones and a draw of the others.
# GSTO1 counter: counter-screen for RBBP9 inhibitors: inhibitors of human GSTO1; P78417; recombinant GSTO1, activity-based probe fluorescence polarization; inhibition, % at 5.96 µM; 1.1% of 300,000 active;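 active = inhibition above the campaign mean inhibition plus 3 SD, cut at about 35% in these data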;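 also: 0% = GSTO1-1 with DMSO and 100% = wells lacking GSTO1-1 enzyme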
# PP1 inh: counter-screen for PP5 inhibitors: inhibitors of human PP1-alpha; P62136; purified PP1alpha, OMFP fluorescence; inhibition, % at 6.7 µM; 0.9% of 320,000 active;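 active = inhibition above the mean inhibition of all tested compounds plus 3 SD, computed separately for each screening campaign, cut at about 15% in these data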
# Apaf1 inhib: human Apaf-1 inhibition; inhibition, % at 20 µM; reconstituted apoptosome caspase-3 activity, DEVD-Rh110 fluorescence; 0.71% of 330,000 active; O14727; AID 489030; active = inhibition of at least 40% at 20 µM;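 also: plate controls were DMSO wells for no effect and DEVD-CHO caspase inhibitor wells for full effect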
#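 Material: biochemical Apaf-1 apoptosome reconstitution. Medium: Hepes buffer, pH 7.5. Also added: cytochrome c activation, bis-DEVD rhodamine 110 substrate. Timing: 30 min compound preincubation, 50 min activation, room temperature. Measured by: rhodamine 110 fluorescence at Ex 480/Em 540 nm.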
# PP5 primary: PP5 (human) phosphatase inhibition. P53041. purified PP5c, OMFP substrate fluorescence. inhibition, % at 6.7 µM. 0.18% of 320,000 active. AID 1987;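 active = inhibition above the campaign's mean inhibition across all tested compounds plus 3 SD, cut at about 9.5% in these data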;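 also: 0% = DMSO only and 100% = 100 µM cantharidin control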
# TDP2 absorb: TDP2 (human) inhibition, absorbance primary screen. recombinant TDP2, T5PNP hydrolysis, p-nitrophenol absorbance 415 nm. inhibition, % at 12.8 µM. 0.34% of 370,000 active. AID 720702;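 active = inhibition above the mean of all tested compounds plus 3 SD, set per campaign, cut at about 25% in these data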;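 also: 0% = DMSO with enzyme and 100% = buffer with substrate but no TDP2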
# Target sequence (O95551 whole entry, looked up): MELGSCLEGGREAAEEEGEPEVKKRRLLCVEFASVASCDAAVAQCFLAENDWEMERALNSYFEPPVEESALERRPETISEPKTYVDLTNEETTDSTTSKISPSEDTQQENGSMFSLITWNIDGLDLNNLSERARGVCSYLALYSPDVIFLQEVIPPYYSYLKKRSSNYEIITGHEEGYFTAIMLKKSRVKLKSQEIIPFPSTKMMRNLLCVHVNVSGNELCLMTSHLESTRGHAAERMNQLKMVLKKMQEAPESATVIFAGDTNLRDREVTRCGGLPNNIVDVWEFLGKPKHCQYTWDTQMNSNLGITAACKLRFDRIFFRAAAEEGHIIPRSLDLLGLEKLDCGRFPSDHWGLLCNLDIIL
#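 System – recombinant human TDP2 · Quantity – TDP2 enzyme at 120 nM final · Doses – single concentration, 12.8 µM nominal, with 1% DMSO · Incubation – 2 h at 37 °C · Measured by – epi absorbance of p-nitrophenol freed from T5PNP by hydrolysis · Read-out – % inhibition relative to enzyme-containing and enzyme-free wells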
# GSTO1 inh conf: confirmation of human GSTO1 inhibitors. shares compounds with GSTO1 counter. inhibition, % at 5.96 µM. recombinant GSTO1, probe fluorescence polarization. 54% of 2,400 active;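 active = inhibition above the primary screen's cutoff, its mean inhibition plus 3 SD, cut at about 35% in these data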;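 also: loss of polarization as inhibitors block binding of rhodamine sulfonate ester activity probe; 0% = GSTO1 with DMSO and 100% = wells lacking GSTO1 enzyme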
# GSTO1 recomb ABPP: blocks recombinant human glutathione S-transferase omega 1; shares compounds with GSTO1 counter; inhibition, % at 1 µM; 30% of 130 active; recombinant GSTO1, gel ABPP SE-Rh probe fluorescence;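 active = inhibition of the enzyme GSTO1 above about 75%, limit read from the data; inactive = inhibition below that limit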
# Active calls of the source: *; x = not tested or not shown.
SMILES,GSTO1 counter,PP1 inh,Apaf1 inhib,PP5 primary,TDP2 absorb,GSTO1 inh conf,others
O=c1cc(CN2CCN(c3ccccc3)CC2)nc2scc(-c3ccccc3)n12,0.6,-0.8,12.7,1.4,-7.7,x,
Cc1c(C)c2cc(Cl)c(O)c(CN(C)C)c2oc1=O,0.1,-2.2,9.9,5.2,-16.1,x,
COC(=O)[C@]12C[C@H](CC(=O)N3CCCCC3)C(=O)N(Cc3ccc(Cl)cc3Cl)C1=C[C@H](C(C)(C)C)O[C@@H]2C,x,x,x,x,-7.8,x,
CC(C)(O)CC[C@@H](O)[C@](C)(O)[C@H]1CC[C@@]2(O)C3=CC(=O)[C@@H]4C[C@@H](O)[C@@H](O)C[C@]4(C)[C@H]3CC[C@]12C,38.9*,-0.7,-1.0,-0.6,-3.2,6.8,
O=[N+]([O-])c1ccccc1N/N=C/c1cccc(O)c1O,48.5*,5.4,-2.0,-1.1,22.2,8.1,
S=C(NCCc1c[nH]c2ccccc12)NC1CCCCC1,51.0*,4.5,8.9,4.4,-9.1,4.6,
COc1ccc2c(c1)c1nc3ccccc3nc1n2Cc1ccc(OC(C)C)c(OC)c1,3.2,2.1,0.6,0.8,-7.8,x,
O=Nc1c(O)c2ccccc2c2ccccc12,78.0*,3.3,x,3.2,6.6,80.7*,
O=C(NNC(=O)c1ccccc1O)c1ccc(NS(=O)(=O)c2ccc(F)cc2)cc1,47.5*,-8.0,2.7,-1.4,-4.8,-0.7,
CC(=O)C1=C(C)N(Cc2ccc(Br)cc2)C(=S)NC1c1cccc(Br)c1 (centres undefined),x,x,x,x,-2.0,x,
CCN(CC)c1ccc(NS(=O)(=O)c2ccc(OC)cc2)cc1,56.0*,3.4,14.3,1.8,9.1,56.0*,
COc1ccc(C2CC(c3cccs3)=NN2C(=O)CCl)cc1OC (centres undefined),90.2*,-0.6,14.8,1.2,9.2,96.5*,
CCOc1ccc(-n2c(C)cc(C(=O)CCl)c2C)cc1,93.6*,-5.6,2.4,-2.1,7.6,100.4*,
O=C1N[C@@H](Cc2ccccc2)C(=O)N2[C@H]3Nc4ccccc4[C@@]3([C@]34C[C@H]5C(=O)N[C@@H](Cc6ccccc6)C(=O)N5[C@H]3Nc3ccccc34)C[C@@H]12,-1.3,5.5,6.5,3.0,x,x,
COc1cc(C=Nn2c(-c3cc(C)[nH]n3)n[nH]c2=S)cc(Br)c1O,x,x,x,x,8.2,x,
CC(=O)c1c(C(C)=O)c(C)n(Cc2ccccc2)c1C,-0.7,-5.4,-25.3,2.9,-0.1,x,
O=[N+]([O-])c1ccccc1C1Nc2cccc3cccc(c23)N1,48.6*,5.7,22.2,5.8,2.9,15.0,
COCCNC(=S)N(C)[C@H]1C[C@H]2c3[nH]c4c(-c5ccc6c(c5)OCO6)cccc4c3CCN2C[C@H]1[C@H](C)O,x,x,x,x,0.9,x,
COc1ccccc1NC(=O)N(C)C[C@H]1OCc2cn(nn2)CCCC(=O)N([C@H](C)CO)C[C@@H]1C,x,x,x,x,8.3,x,
Fc1ccc(-c2cc(-c3nnc4sc(Cc5cccs5)nn34)[nH]n2)cc1,x,x,x,x,-3.8,x,
O=C1CC(c2ccc(O)c(O)c2)Oc2cc(O)cc(O)c21 (centres undefined),43.3*,15.5*,-7.8,-0.3,1.5,15.9,
CCC(Sc1nc(-c2cccc(OC)c2)c(C#N)c(=O)[nH]1)C(=O)Nc1nnc(C(C)C)s1 (centres undefined),50.3*,-2.5,11.2,-1.6,-5.5,62.0*,
Cn1c(C(=O)O)c(CC(=O)N2CCC(Cc3ccccc3)CC2)c2ccccc21,41.8*,-7.1,8.9,-4.3,4.2,8.5,
O=c1oc(-c2ccc(O)c(O)c2)cc2cccc(O)c12,x,x,-0.2,x,-15.0,x,
COc1ccc(C(=O)NC2CCN(C(=S)Nc3ccc(C)cc3)CC2)cc1,2.6,0.9,4.6,2.4,-4.8,x,
Cc1ccc(-c2nn(-c3ccccc3)cc2C2CC(c3cccs3)=NN2C(=O)CCCC(=O)O)cc1 (centres undefined),-6.4,12.4,12.0,-1.0,-1.0,x,
COc1cccc(NC(=O)CSc2nnc(-c3ccco3)c(-c3ccco3)n2)c1,50.2*,9.8,23.9,2.8,8.8,15.6,
CCOc1ccc(OCC(=O)Nc2ccc(N3CCCCC3)cc2)cc1,-1.9,0.0,-1.0,2.8,-13.9,x,
O=C(CSc1nnc(-c2ccco2)c(-c2ccco2)n1)Nc1ccccc1,42.0*,4.1,31.9,0.8,-6.9,29.9,
CCOCC(=O)N1CCC(Cc2ccccc2)CC1,11.3,-3.9,16.4,2.2,-9.3,x,
